Assay results pooled from the literature.
Each line is one published result; the experiments were not run side by side.
Target: Serine/threonine-protein kinase SIK2 (SIK2, Homo sapiens, UniProt Q9H0K1)

SMILES | assay | setting | quantity | result
CCCS(=O)(=O)Nc1ccc(F)c(C(=O)c2c[nH]c3ncc(-c4ccc(Cl)cc4)cc23)c1F | enzyme activity, inhibitor | 1 µM | inhibition | < 10%
CC(C)(O)[C@H]1CC[C@H](Nc2ccc3ncc(-c4cccc(C(F)(F)F)c4)n3n2)CC1 | enzyme activity, inhibitor | 1 µM | remaining activity | 47.7%
O=C(Nc1cccnn1)N1CCC(=Cc2cccc(Oc3ccc(C(F)(F)F)cn3)c2)CC1 | cell-free assay, competition with immobilised ligand | 1 µM | remaining binding | 100%
O=C(Nc1cnn(-c2csc(C(=O)NC3COC3)c2)c1)Nc1ccccc1Cl | enzyme activity, inhibitor | 5 µM | remaining activity | 97%
O=C1NC(=O)c2cc(Nc3ccc(F)cc3)c(Nc3ccc(F)cc3)cc21 | cell-free assay | 0.5 µM | remaining signal | 103%
COc1cc2ncnc(Nc3ccc(Oc4ccccc4)c(C)c3C)c2cc1OC | enzyme activity, inhibitor | 1 µM | inhibition | 0%
O=C1CCc2cc(Nc3cc(OC4CCOCC4)c([N+](=O)[O-])cc3Cl)ccc2N1 | cell-free assay, competition with immobilised ligand | 1 µM | remaining binding | 100%
CC(C)(C)c1nc(-c2cccc(NS(=O)(=O)c3c(F)cccc3F)c2F)c(-c2ccnc(N)n2)s1 | enzyme activity, inhibitor, radiometric | 1 µM | remaining activity | 98%
COc1cc(-c2cc(-c3ccc(N4CCNCC4)cc3)cnc2N)cc(OC)c1OC | enzyme activity, inhibitor | 1 µM | inhibition | 82%
C[S+]([O-])c1ccc(-c2nc(-c3ccncc3)c(-c3ccc(F)cc3)[nH]2)cc1 (stereo not shown) | cell-free assay | 0.5 µM | remaining signal | 82.1%
CC/C(=N\NC(=O)NCc1cccc(O)c1)c1ccc(O)c(C)c1O | enzyme activity, inhibitor | 0.1 µM | inhibition | -5.5%
Cc1ccc(C(=O)Nc2ccc(CN3CCN(C)CC3)c(C(F)(F)F)c2)cc1C#Cc1cnc2cccnn12 | enzyme activity, inhibitor | 23.5 nM | remaining activity | 67%
CN([C@@H]1CCc2c(CC(=O)O)c3cc(S(C)(=O)=O)ccc3n2C1)S(=O)(=O)c1ccc(F)cc1 | cell-free assay, competition with immobilised ligand | 1 µM | remaining binding | 93%
FC(F)(F)Oc1cccc(-c2cnc3ccc(-c4ccncc4)nn23)c1 | enzyme activity, inhibitor, radiometric | 5 µM | activity vs control | 69%
Cc1sc(C(=O)NC2COC2)cc1-n1cc(NC(=O)Nc2c(F)cccc2Cl)cn1 | enzyme activity, inhibitor | 10 µM | remaining activity | 89.8%
O=C(NCCCC1CCCCC1)c1ccc(CNC(=O)c2cnn(-c3ccccc3)c2C(F)(F)F)cc1 | cell-free assay, competition with immobilised ligand | 0.1 µM | remaining binding | 100%
Nc1ncnc2occ(-c3ccc(NC(=O)Nc4cc(C(F)(F)F)ccc4F)cc3)c12 | cell-free assay, inhibitor | 20 µM | remaining signal | 57%
O=C1Nc2ccc(Cl)cc2C1=Cc1cc(Cl)c(O)c(Cl)c1 | cell-free assay | 0.5 µM | remaining signal | 95%
Cc1nccc(COC(=O)N2C[C@@H]3[C@@H](CNC(=O)c4ccc5[nH]nnc5c4)[C@@H]3C2)n1 | cell-free assay, competition with immobilised ligand | 1 µM | remaining binding | 92%
